Measured values from paper PMC4373334 (Journal of Cellular and Molecular Medicine, 2010).

Tests used:
[1] = tested on: Zucker obese (fa/fa) rats; assay: Zucker obese rat: renal function; assay type: in vivo; conditions: for restraint of proteinuria/albuminuria/creatininuria: 24 hr urinary excretion, end of treatment; for change in creatinine clearance (GFR) versus ZK / change in plasma creatinine concentration versus ZK / restraint of the increase in urinary albumin-to-creatinine ratio: end of 24-week treatment
[2] = tested on: Zucker obese (fa/fa) rats; assay: Zucker obese rat, 24-week treatment: plasma parameters; assay type: in vivo; conditions: for change in plasma cholesterol versus ZK / change in plasma triglycerides versus ZK: after 24 weeks, 30 mg/kg/day; for insulin resistance (HOMA-IR) versus ZK / reduction of hyperinsulinaemia (plasma insulin) versus ZK / effect on plasma glucose levels: end of 24-week treatment; for effect on plasma glucose levels: fasting
Method in brief: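 Male Zucker fa/fa rats (lean littermates as reference), 12 per group, received test compound in drinking water at 30 mg/kg/24 h from week 6 to week 30. Plasma spun 15 min at 4°C and stored at –80°C. Cholesterol, triglycerides, glucose and insulin measured by enzymatic-colorimetric kits. HOMA-IR calculated from fasting glucose and insulin.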

[3] = HNE quenching ability in homogeneous solution; conditions: HNE 200 μM; for HNE quenched: 1:10 molar excess, 24 hrs of incubation; for residual amount of HNE: quencher 2 mM (1:10), phosphate buffer pH 7.4, 37°C, 60 min
[4] = Pharmacokinetic profile in the rat after oral administration; assay type: in vivo, Sprague-Dawley rats; conditions: for Cmax: pre-dose concentration subtracted
Method in brief: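 Single oral dose of 100 mg/kg given to three male Sprague-Dawley rats per test compound. Plasma sampled pre-dose and at 0.25, 0.5, 1, 2, 4, 6 and 24 h, stored at –80°C, and assayed by LC-MS/MS. Pre-dose (endogenous) level subtracted. Non-compartmental analysis: Cmax and tmax read from raw data; AUC0–tlast by linear trapezoidal rule.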

[5] = tested on: Zucker obese (fa/fa) rats; assay: Zucker obese rat: tail tendon collagen solubility and Ehrlich adducts; assay type: in vivo; conditions: for reduction of Ehrlich positive material versus ZK: not significant; for Collagen solubility: acetic acid; for Collagen solubility / Ehrlich adducts: end of the experiment
Method in brief: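 Tail tendons from treated Zucker fa/fa rats (drinking water, 30 mg/kg/24 h, weeks 6–30) cleaned and washed in ice-cold 75 mM phosphate buffer, pH 7.00, then lyophilized. Solubility determined on 10 mg samples; hydroxyproline measured after acid hydrolysis, collagen taken as 14% hydroxyproline. Ehrlich adducts and fluorescence (ex 365/em 416 nm) measured on 50 mg pepsin-digested collagen, blank-corrected, per mg collagen.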

[6] = tested on: Zucker obese (fa/fa) rats; assay: Zucker obese rat: kidney cholesterol and triglycerides content; assay type: in vivo; conditions: end of 24-week treatment, S 9.000 kidney fraction
Method in brief: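 Zucker fa/fa rats dosed via drinking water at 30 mg/kg/24 h from week 6 to week 30; six rats per group used for tissue. Kidney frozen in liquid nitrogen. Total cholesterol and triglycerides measured with commercial kits in S9000 kidney fraction (0.25 g/ml), expressed as μg/mg protein.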

[7] = tested on: Zucker obese (fa/fa) rats; assay: Zucker obese rat: systolic blood pressure by tail-cuff plethysmography; assay type: in vivo; conditions: end of the experiment (30 weeks)
Method in brief: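 Zucker fa/fa rats dosed in drinking water (30 mg/kg/24 h, weeks 6–30). Systolic pressure taken monthly by tail-cuff plethysmography in conscious, unanaesthetized rats pre-warmed 30 min at 37°C and restrained in a plastic chamber. Heart rate taken from the arterial pulse wave.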

[8] = Stability in human liver S 9.000 fraction; assay type: in vitro ADME; conditions: within 15 min, then unchanged until 120 min
Method in brief: (§1)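 Matrices were human serum (healthy donors, 25–30 yr), human liver S9000 fraction or rat kidney S9000 fraction (0.25 g/ml), pre-warmed 10 min at 37°C. Test compound added from a 1 mM solution in 10 mM PBS, pH 7.4; PBS-only controls run alongside. Sampled at 0–120 min, with 24 h added for serum. Internal standard added, then perchloric acid deproteinization (15 min, 4°C), centrifugation and LC-MS/MS.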

[9] = tested on: Zucker obese (fa/fa) rats; assay: Zucker obese rat: renal morphology and morphometry; assay type: in vivo; conditions: for mean glomerular diameter / glomerular and interstitial changes (glomerulosclerosis, tubulointerstitial damage) versus ZK: 30 weeks; for mean glomerular diameter: ZK 1.098 ± 0.05; for glomerular and interstitial changes (glomerulosclerosis, tubulointerstitial damage) versus ZK: light microscopy
Stability = assay type: in vitro ADME, human; conditions: for stability to enzymatic hydrolysis in human serum: 37°C, followed over 24 hrs
Method in brief: as §1

[10] = Stability in rat kidney S 9000 fraction; assay type: in vitro ADME
Method in brief: as §1

[11] = tested on: Zucker obese (fa/fa) rats; assay: Zucker obese rat, 24-week treatment: body weight and food intake; assay type: in vivo; conditions: 30 weeks of age, 30 mg/kg/day for 24 weeks
Method in brief: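 Male Zucker fa/fa rats bought at 5 weeks, with lean Fa/Fa littermates as reference. Housed singly at 22 ± 1°C on a 12 h light/dark cycle, standard chow, 1 week acclimation. Randomized to three groups of 12. Test compound given in drinking water, concentration adjusted weekly to 30 mg/kg/24 h, from week 6 to week 30.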

[12] = tested on: Zucker obese (fa/fa) rats; assay: Zucker obese rat: kidney protein carbonyl content; assay type: in vivo; conditions: for Kidney PCOs: end of the experiment; for reduction of kidney PCOs versus ZK: kidney homogenates
Method in brief: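 Kidneys taken at week 30 from Zucker fa/fa rats (six per group) given test compound in drinking water at 30 mg/kg/24 h. Homogenate 25% w/v in 0.15 M KCl, pH 7.4, with protease inhibitors, centrifuged at 12,000 ×g for 10 min. Total protein carbonyls read at 366 nm (ε 22,000/M/cm), expressed as nmoles/mg protein.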

[13] = ACR quenching ability in homogeneous solution; conditions: 60 min; for percentage amount of ACR quenched: ACR 50 μM, quencher 500 μM (1:10); for ACR disappeared: ACR 200 μM, 1:10 molar excess
[14] = Zucker obese rat: carnosine levels in plasma, urine and renal tissue; assay type: in vivo; conditions: for Carnosine level, Urine: no compound given during 24 hr in metabolic cage
[15] = tested on: Zucker obese (fa/fa) rats; assay: Zucker obese rat: urinary oxidative/carbonyl stress indices; assay type: in vivo; conditions: end of the experiment; for AGEs: urine fluorescence; for CAR-HNE level / 8-epi-PGF2α level: urine; for CAR-HNE level: LC-ESI-MS/MS
Method in brief: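 24 h urine from treated Zucker fa/fa rats (drinking water, 30 mg/kg/24 h, weeks 6–30). 8-epi-PGF2α and TXB2 measured by enzyme immunoassay. Low-molecular-weight AGEs read by fluorescence (ex 370/em 440 nm), expressed per mg urinary creatinine. CAR-HNE Michael adduct quantified by LC-ESI-MS/MS.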

[16] = human beings receiving 450 mg, 15 min up to 300 min; cited from earlier work
Stability in rat serum = assay type: in vitro ADME
[17] = cited from earlier work
[18] = male, Sprague-Dawley, rat, plasma, po, 100 mg/kg

NCCC(=O)N[C@H](Cc1c[nH]cn1)C(=O)O [D-CAR, β-alanyl-D-histidine]
restraint of proteinuria/albuminuria/creatininuria [1]: approximately 50%
change in creatinine clearance (GFR) versus ZK [1]: +25.1%
change in plasma creatinine concentration versus ZK [1]: –36%
restraint of the increase in urinary albumin-to-creatinine ratio [1]: 65–70%
change in plasma cholesterol versus ZK [2]: –45%
change in plasma triglycerides versus ZK [2]: –43%
insulin resistance (HOMA-IR) versus ZK [2]: significantly improved
reduction of hyperinsulinaemia (plasma insulin) versus ZK [2]: 33.03%
effect on plasma glucose levels [2]: did not significantly affect
HNE quenched [3]: ~100%
residual amount of HNE [3]: 46.9 ± 2.3%
half-life ([4]; oral 100 mg/kg, rat plasma): 202 min
systemic exposure up to infinite time AUC(0–∞) ([4]; oral 100 mg/kg, rat plasma): 318.62 ± 24.75 nmol·h/mL
time until plasma concentration returned to baseline ([4]; oral 100 mg/kg, rat plasma): 24 h
Cmax ([4]; oral 100 mg/kg, rat plasma): 52.86 ± 2.86 nmol/mL
tmax ([4]; oral 100 mg/kg, rat plasma, 100 mg/kg): 2 h
reduction of Ehrlich positive material versus ZK [5]: ~21.7%
Collagen solubility ([5]; tail tendon collagen): 71.4 ± 3.14 ^* ^* %
Ehrlich adducts ([5]; tail tendon collagen): 0.747 ± 0.384 µmol/mg
total cholesterol content in kidney [6]: 6.668 ± 0.5087 μg/mg protein
triglycerides content in kidney [6]: 10.66 ± 0.3616 μg/mg protein
SBP [7]: 137 ± 4 mmHg
reduction of SBP versus ZK [7]: 15.7%
hydrolysis in human liver [8]: ~30%
mean glomerular diameter [9]: 1.042 ± 0.005
GBM thickness ([9]; electron microscopy, four animals per group): 3.75 ± 0.8 nm
glomerular and interstitial changes (glomerulosclerosis, tubulointerstitial damage) versus ZK [9]: not significantly modified
stability to enzymatic hydrolysis in human serum (Stability): remained unchanged until 6 hrs incubation
decrease in human serum (Stability; after 24 hrs of incubation): 6%
remaining in rat kidney ([10]; 120 min of incubation): 91%
body weight difference versus LN [11]: +40%
body weight difference versus ZK [11]: –9%
Kidney PCOs [12]: 6.61 ± 1.52 ^* nmol/mg prot
reduction of kidney PCOs versus ZK [12]: 42.61%
percentage amount of ACR quenched [13]: 65.0 ± 3.3%
ACR disappeared [13]: ~100%
Carnosine level, Kidney ([14]; end of the experiment): 127.7 ± 17.00 ^* ^*/°°° nmol/g wet tissue
increase in kidney CAR content compared to ZK ([14]; end of the experiment): 14.4 fold
increase of plasma carnosine concentration ([14]; end of the experiment): > 10 fold
Carnosine level, Plasma ([14]; end of the experiment, 30 mg/kg/day for 24 weeks): 5.37 ± 3.04 nmol/mL
Carnosine level, Urine ([14]; end of the experiment): 10,069 ± 1844 ^* ^*/°°° nmol/day
effect on urinary TXB2 excretion rates [15]: did not affect
increase in urinary CAR-HNE levels compared to ZK [15]: 2.2 fold
AGEs [15]: 324.4 ± 21.8 ^* ^* FU/mg creatinine/day
CAR-HNE level [15]: 0.982 ± 0.33 nmol/day
8-epi-PGF2α level [15]: 42.1 ± 3.9 ng/day

NCCC(=O)N[C@@H](Cc1cnc[nH]1)C(=O)O [L-CAR, β-alanyl-L-histidine]
restraint of proteinuria/albuminuria/creatininuria [1]: approximately 50%
change in creatinine clearance (GFR) versus ZK [1]: +28.3%
change in plasma creatinine concentration versus ZK [1]: –31.7%
restraint of the increase in urinary albumin-to-creatinine ratio [1]: 65–70%
change in plasma cholesterol versus ZK [2]: –40%
change in plasma triglycerides versus ZK [2]: –35%
insulin resistance (HOMA-IR) versus ZK [2]: significantly improved
reduction of hyperinsulinaemia (plasma insulin) versus ZK [2]: 28.08%
effect on plasma glucose levels [2]: did not significantly affect
HNE quenched [3]: ~100%
residual amount of HNE [3]: 46.2 ± 2.73%
half-life [4, 18]: 14.4 ± 1.2 min
tmax [4, 18]: 1 h
systemic exposure up to infinite time AUC(0–∞) ([4]; oral 100 mg/kg, rat plasma): 118.45 ± 9.24 nmol·h/mL
time until plasma concentration returned to baseline ([4]; oral 100 mg/kg, rat plasma): 2 h
Cmax ([4]; oral 100 mg/kg, rat plasma): 147.7 ± 6.50 nmol/mL
reduction of Ehrlich positive material versus ZK [5]: ~9.1%
increase of collagen solubility compared to ZK ([5]; tail tendon collagen): 66.4%
Collagen solubility ([5]; tail tendon collagen): 65.4 ± 2.58 ^* %
Ehrlich adducts ([5]; tail tendon collagen): 0.868 ± 0.39 µmol/mg
total cholesterol content in kidney [6]: 6.31 ± 0.5115 μg/mg protein
triglycerides content in kidney [6]: 12.01 ± 0.9528 μg/mg protein
SBP [7]: 145 ± 3 mmHg
reduction of SBP versus ZK [7]: 11.5%
hydrolysis in human liver [8]: ~30%
mean glomerular diameter [9]: 1.023 ± 0.02
glomerular and interstitial changes (glomerulosclerosis, tubulointerstitial damage) versus ZK [9]: not significantly modified
stability to enzymatic hydrolysis in human serum (Stability): rapidly disappeared in human serum at the first time-point (60 min.)
time to disappearance in human serum (Stability; in vitro studies in the authors' laboratories): ≤ 5 min
hydrolysis in rat kidney ([10]; during the sample processing time): about 93%
body weight difference versus LN [11]: +35.8%
body weight difference versus ZK [11]: –12%
Kidney PCOs [12]: 8.83 ± 1.91 nmol/mg prot
reduction of kidney PCOs versus ZK [12]: 23.4%
percentage amount of ACR quenched [13]: 63.8 ± 3.5%
ACR disappeared [13]: ~100%
concentration at 24 weeks ([14]; Zucker obese, rat, plasma, oral, 30 mg/kg/day): 473 ± 130 nM
Carnosine level, Kidney ([14]; end of the experiment): 14.67 ± 2.09 nmol/g wet tissue
increase in kidney CAR content compared to ZK ([14]; end of the experiment): 1.6 fold
Carnosine level, Urine ([14]; end of the experiment): 32.62 ± 1.25 nmol/day
CAR in serum after oral supplementation [16]: No CAR was detected in serum specimens
effect on urinary TXB2 excretion rates [15]: did not affect
increase in urinary CAR-HNE levels compared to ZK [15]: 1.7 fold
AGEs [15]: 337.2 ± 28.7 ^* FU/mg creatinine/day
CAR-HNE level [15]: 0.749 ± 0.37 nmol/day
8-epi-PGF2α level [15]: 37.6 ± 4.3 ng/day
stability in rat serum (Stability in rat serum): no significant reduction within at least 6 hrs
time to hydrolysis in human serum [17]: ≤ 5 min
